This is a sample that favours compounds with a hit; in the whole collection about 1.6% have one here.
proKLK7 act = activates the human kallikrein-7 zymogen; AID 652039; 0.9% of 370,000 active; activation, % at 7 µM; purified proKLK7, EDANS-DABCYL substrate fluorescence; 100% is mature enzyme control, 0% vehicle;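 active means activation above the mean of all tested compounds plus 3 SD, computed per campaign excluding outliers beyond control limits, cut at about 13% in these data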
Neddyl block = inhibitors of human cullin neddylation; 0.58% of 360,000 active; calls only at 25 µM; TR-FRET cullin neddylation, biochemical; in the data active means inhibition above about 36%
proCasp3 act = activators of human procaspase-3 | P42574 | recombinant procaspase-3 D3A, Ac-DEVD-pNA absorbance 405 nm | activation, % at 8.5 µM | 0.11% of 330,000 active;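 active means activation above the mean of all tested compounds plus 3 SD, cut at about 21% in these data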
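Test system: Procaspase-3 D3A mutant, all three cleavage aspartates alanine | Dosing: Single dose, 8.5 µM nominal compound, 0.8% DMSO | Schedule: 1 h preincubation, 2 h reaction | Technique: 405 nm absorbance of p-nitroaniline, reads at 0 and 120 min | Repeats: One well per compound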
proCasp7 act = activates human procaspase-7, counter-screen for procaspase-3 activators | P55210 | recombinant procaspase-7, Ac-DEVD-pNA absorbance 405 nm; D23A/D198A/D206A triple mutant, cannot self-cleave; scale: DMSO 0, 5 µM enzyme 100 | activation, % at 8.5 µM | 0.093% of 330,000 active;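 active means percent activation above the screen-wide mean plus 3 SD, cut at about 25% in these data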
Target sequence (P55210 whole entry D23A/D198A/D206A): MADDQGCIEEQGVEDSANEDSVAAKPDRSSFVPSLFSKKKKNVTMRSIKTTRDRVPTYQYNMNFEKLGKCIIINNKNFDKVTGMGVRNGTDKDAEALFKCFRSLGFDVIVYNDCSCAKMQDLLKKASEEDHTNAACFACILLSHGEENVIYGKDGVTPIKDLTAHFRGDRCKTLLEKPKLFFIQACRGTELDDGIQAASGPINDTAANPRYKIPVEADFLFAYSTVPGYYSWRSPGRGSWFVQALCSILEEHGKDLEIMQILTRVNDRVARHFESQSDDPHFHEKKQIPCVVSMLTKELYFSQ
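Detection: p-Nitroaniline absorbance at 405 nm, read at 0 and 120 min; system: Uncleavable procaspase-7 mutant enzyme; evaluation: % activation from two-timepoint absorbance difference, scaled to controls; times: 1 h enzyme–compound preincubation and 2 h substrate reaction, both 25 °C; buffer or medium: Zinc-free HEPES pH 7.4 with 300 mM NaCl, 0.01% Triton X-100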
KLK7 act conf = proKLK7 activation, confirmation; 68% of 3,200 active; activation, % at 7 µM; purified proKLK7, EDANS-DABCYL substrate fluorescence; scaled: vehicle 0, mature enzyme 100; shares compounds with proKLK7 act;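 active means activation, as change over the incubation, above the mean of all tested compounds plus 3 SD, cut at about 13% in these data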
EDANS-DABCYL int = optically interferes with EDANS-DABCYL signal, flagging KLK7 hits; shares compounds with proKLK7 act; EDANS-DABCYL substrate fluorescence interference, no enzyme, 4 h; solvent 0%, active enzyme control 100%; activation, % at 7 µM; 80% of 3,200 active; AID 686952;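 active means activation above the all-compound mean plus 3 SD, ignoring values outside control-based bounds, cut at about 4.8% in these data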;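 further: value is the 4 h activation minus the activation read at time zero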
Each line names hits and unclear results; the compound was inactive in the other large screens (follow-up assays come after a bar, where shown).

O=C(COc1ccc(F)cc1)Nc1nc(-c2cccnc2)cs1	none (no result: proCasp3 act, proCasp7 act)
O=C(NCc1cccs1)c1cc2c(s1)-c1ccccc1OC2	none (not shown: Neddyl block)
CCOC(=O)c1cnc2cc3c(cn2c1=O)CCCC3	proKLK7 act 13, Neddyl block active | KLK7 act conf inactive | EDANS-DABCYL int 10
CCCOc1ccc(N2C(=O)CC(N(O)c3ccccc3)C2=O)cc1 (stereo not given)	proKLK7 act 112 | KLK7 act conf 120 | EDANS-DABCYL int 125
COc1ccc2oc(=O)c(C(=O)NCC3CCCO3)cc2c1 (stereo not given)	none (not shown: Neddyl block)
CCOC(=O)c1cc(OC(C)=O)c2ccc(OC)c(OC)c2c1	proKLK7 act 14 (not shown: Neddyl block, proCasp3 act, proCasp7 act) | KLK7 act conf inactive | EDANS-DABCYL int inactive
N#CCCN(C(=O)c1ccc2c(=O)n3c(nc2c1)CCCCC3)c1ccccc1	none
O=C(NC1CC1)c1cc2c(s1)-c1ccccc1OC2	proKLK7 act 47.4 | KLK7 act conf 74.8 | EDANS-DABCYL int 86.8
CC(=O)OCC(=O)C12OC(C)(C)OC1CC1C3CC=C4CC(O)CCC4(C)C3CCC12C (stereo not given)	none (no result: proCasp3 act, proCasp7 act)
CC(Nc1cc(C)cc(C)c1)=[N+](C)CCNS(=O)(=O)c1ccc(Cl)cc1	none
CC1CCC(NC(=O)CSc2nncs2)CC1 (stereo not given)	none
c1ccc(C[n+]2cccc3c4ccccc4ccc32)cc1	proKLK7 act 16, Neddyl block active | KLK7 act conf 22 | EDANS-DABCYL int 28
Cc1cccc(-n2c(O)c(C=Nc3ccccc3O)c3ccccc3c2=O)n1	proKLK7 act 18 | KLK7 act conf inactive | EDANS-DABCYL int 9.4
NS(=O)(=O)c1ccc(CCNC(=O)c2cc([N+](=O)[O-])ccc2N2CCCCC2)cc1	none
O=c1oc2c(CN3CCOCC3)c(O)ccc2c2ccccc12	none
Nc1cccc2c1C(=O)N(C(=O)c1ccc(Cl)c(S(=O)(=O)N3CCCCCC3)c1)C2=O	proKLK7 act 17.9 (not shown: Neddyl block) | KLK7 act conf 217.2 | EDANS-DABCYL int 233.2
NCCCCc1cn(CC(=O)N2CCNCC2)nn1	none
CCc1cc(=O)oc2cc(OC(=O)c3ccco3)ccc12	proKLK7 act 352.7 (not shown: Neddyl block) | KLK7 act conf 788.5 | EDANS-DABCYL int 761.3
COC(=O)C1CN(Cc2cn(CCC3OCCO3)nn2)CCS(=O)(=O)N1Cc1ccc(Cl)cc1 (stereo not given)	none (no result: Neddyl block, proCasp3 act, proCasp7 act)
CCOc1cc(C2C3=C(CCCC3=O)N(CCC(=O)O)C3=C2C(=O)CCC3)ccc1OS(=O)(=O)c1ccc(C)cc1	proKLK7 act 19.8 (not shown: Neddyl block) | KLK7 act conf 29.8 | EDANS-DABCYL int 32.0
CCCC(=O)N1CCC1(C)C(=O)Nc1ccc2scnc2c1 (stereo not given)	none (no result: proKLK7 act, proCasp3 act, proCasp7 act)
Cc1ccc2c(c1)C1CS(=O)(=O)N(Cc3ccc(F)cc3)CN1C2 (stereo not given)	none (no result: Neddyl block, proCasp3 act, proCasp7 act)
COc1ccc(O)c(C(=O)CC(=O)c2cccnc2)c1	proKLK7 act 55.3 (not shown: Neddyl block, proCasp3 act, proCasp7 act) | KLK7 act conf 229.2 | EDANS-DABCYL int 235.4
N#CC1C(=O)NC(c2ccccc2)=CC1c1ccccc1 (stereo not given)	proKLK7 act 123.6 (no result: proCasp3 act, proCasp7 act) | KLK7 act conf 109.5 | EDANS-DABCYL int 102.9
COc1ccc(CCC(C)NC(=O)Cc2ccc(OC)c(OC)c2)c(OC)c1 (stereo not given)	none
CNc1cncc(-c2ccc(S(C)(=O)=O)cc2)n1	proKLK7 act 85 (not shown: Neddyl block, proCasp3 act, proCasp7 act) | KLK7 act conf 66 | EDANS-DABCYL int 65
CC(C)C1NC2(C(=O)c3ccccc3C2=O)C2C(=O)N(c3ccc(F)cc3)C(=O)C12 (stereo not given)	proKLK7 act 20.3 | KLK7 act conf inactive | EDANS-DABCYL int inactive
Cc1cccn2c(=O)c3cc(C(=O)NCC4CCCO4)c(=N)n(C4CCCC4)c3nc12 (stereo not given)	proKLK7 act 81.0 (not shown: Neddyl block) | KLK7 act conf inactive | EDANS-DABCYL int inactive
C=CCc1c(C)nc(-c2ccccc2)nc1N/N=C/c1ccccc1	proKLK7 act 13.8 | KLK7 act conf inactive | EDANS-DABCYL int inactive
COc1cccc(/C=N/NC(=O)c2ccc(CN3c4cccc5cccc(c45)S3(=O)=O)cc2)c1	none (not shown: Neddyl block)

Screening results from PubChem BioAssay.
